According to ChEMBL document CHEMBL1764956, “Inhibitory effects of Mannich bases of heterocyclic chalcones on NO production by activated RAW 264.7 macrophages and superoxide anion generation and elastase release by activated human neutrophils” (Bioorg Med Chem, 2011):

Legend:
Neutrophil [1] = assay: Inhibition of FMLP/CB-stimulated superoxide anion generation in human neutrophils treated for 5 mins before FMLP and CB challenge for 10 mins and 3 mins respectively by spectrophotometer analysis; assay type: functional, cell-based
Method in brief: (§1)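 Human neutrophils in Ca2+-free HBSS pH 7.4 plus 0.5 mg/ml ferricytochrome c and 1 mM Ca2+. Equilibrated 37 °C 2 min, drug 5 min, cytochalasin B (1 µg/ml) 3 min, then 100 nM FMLP 10 min. SOD-inhibitable ferricytochrome c reduction followed at 550 nm with stirring. Mean ± S.E.M., n = 3–4; IC50 = 50% inhibition.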

RAW264.7 [2] = assay: Inhibition of LPS/IFNgamma-induced NO production in mouse RAW264.7 cells after 24 hrs by Griess reagent method; assay type: functional, cell-based; settings: RAW264.7, 24 h
Method in brief: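 RAW 264.7 cells grown to confluence in 96-well plates (~200,000 cells/well), then given fresh medium with LPS (1 µg mL-1) plus IFN-γ (50 U mL-1); compounds added together with stimulus. Nitrite in medium read at 24 h: Griess reagent (1% sulfanilamide, 0.1% naphthylenediamine, 5% phosphoric acid), OD550, against sodium nitrite standards made in medium. IC50 = 50% inhibition.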

RAW264.7 [3] = assay: Cytotoxicity against mouse RAW264.7 cells assessed as cell viability after 4 hrs by MTT assay; assay type: cell-based; settings: RAW264.7, 4 h
Method in brief: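 RAW 264.7 macrophages (ATCC) grown in DMEM with 10% heat-inactivated FCS and penicillin/streptomycin at 37 °C, 5% CO2, in 96-well plates. Cells incubated with MTT (5 mg mL-1) for 4 h at 37 °C. Formazan dissolved in acid-SDS. Viability taken from mitochondria-dependent MTT reduction.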

Neutrophil [4] = assay: Inhibition of FMLP/CB-stimulated elastase release in human neutrophils treated for 5 mins before FMLP/CB challenge using MeO-Suc-Ala-Ala-Pro-Val-p-nitroanilide as a substrate; assay type: functional, cell-based
Method in brief: (§2)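 Human neutrophils (6×10^5/ml) with 100 µM MeO-Suc-Ala-Ala-Pro-Val-p-nitroanilide, equilibrated 37 °C 2 min, drug 5 min, then activated by 100 nM FMLP plus 0.5 µg/ml cytochalasin B. Absorbance at 405 nm monitored continuously. Expressed as % of release in drug-free FMLP/CB control. Mean ± S.E.M., n = 3–4; IC50 = 50% inhibition.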

Neutrophil [5] = assay: Inhibition of FLMP-stimulated Ca2+ mobilization in human neutrophils assessed as time required to decrease half of Ca2+ at 10 uM treated for 5 mins before FLMP challenge by fluo-3 AM-based spectrofluorometry; assay type: functional, cell-based
Method in brief: (§3)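 Human neutrophils (dextran sedimentation, Ficoll Hypaque, hypotonic erythrocyte lysis; >98% viable) loaded with 2 µM fluo-3 AM, 37 °C, 45 min, washed, 3×10^6 cells/ml in Ca2+-free HBSS. Stimulated with 0.1 µM FMLP with 1 mM Ca2+, 37 °C, stirring; ex 488/em 520 nm. [Ca2+]i = Kd[(F−Fmin)/(Fmax−F)], Fmax with 0.05% Triton X-100, Fmin with 20 mM EGTA. Mean ± SEM.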

Neutrophil [6] = assay: Inhibition of FLMP-stimulated Ca2+ mobilization in human neutrophils assessed as maximum intracellular Ca2+ concentration at 10 uM treated for 5 mins before stimulation by fluo-3 AM-based spectrofluorometry; assay type: functional; method in brief: as §3
Neutrophil [7] = assay: Inhibition of FMLP/CB-stimulated elastase release in human neutrophils at 30 uM treated for 5 mins before FMLP/CB challenge using MeO-Suc-Ala-Ala-Pro-Val-p-nitroanilide as a substrate relative to control; assay type: functional; method in brief: as §2
Neutrophil [8] = assay: Inhibition of FMLP/CB-stimulated superoxide anion generation in human neutrophils at 30 uM treated for 5 mins before FMLP and CB challenge for 10 mins and 3 mins respectively by spectrophotometer analysis relative to control; assay type: functional; method in brief: as §1

Compound	IC50 (Neutrophil [1]) [µM]	IC50 (RAW264.7 [2]) [µM]	IC50 (Neutrophil [4]) [µM]	IC50 (RAW264.7 [3]) [µM]	T1/2 (Neutrophil [5]) [s]	Activity (Neutrophil [6]) [nM]	inhibition at 30 µM (Neutrophil [7]) [%]	inhibition at 30 µM (Neutrophil [8]) [%]
COc1ccc(/C=C/C(=O)c2cc(CN3CCOCC3)c(OC)cc2O)cc1	5.77	3.35		1860				
O=C(/C=C/c1cccnc1)c1ccc(CN2CCOCC2)c(O)c1	5.96	0.23	6.66					
COc1ccc(C(=O)/C=C/c2ccccn2)c(O)c1CN1CCOCC1	0.68	1.73	0.95	10.8	8.43	208.65		
COc1ccc(/C=C/C(=O)c2cccc(C)c2)c(CN2CCOCC2)c1O	3.16		2.95					
O=C(/C=C/c1cccs1)c1cccc(O)c1CN1CCOCC1	10.5	2.49	24.3	12.7				
O=C(/C=C/c1ccccn1)c1ccc(O)c(CN2CCOCC2)c1O	12.6	1.73	21.2	11.4				
CCOc1cc(O)c(C(=O)/C=C/c2ccccc2)cc1CN1CCOCC1	3.35	0.29		1.6				
COc1cc(O)c(C(=O)/C=C/c2ccccc2)cc1CN1CCOCC1	2.86	0.2		0.19				
CCOc1cc(O)c(C(=O)/C=C/c2ccco2)cc1CN1CCOCC1		16.5		16.9				39.9
COc1cc(O)c(C(=O)/C=C/c2ccco2)cc1CN1CCOCC1	15.8	6.06		1440			17.9	
O=C(/C=C/c1ccccn1)c1ccc(O)c(CN2CCOCC2)c1	15.2	3.41	20.9	6.56				
c1ccc2c(c1)[I+]c1ccccc1-2 [DIPHENYLENEIODONIUM]	1.02							
COc1ccc(/C=C/C(=O)c2ccco2)c(CN2CCCCC2)c1O	4.18							
COc1ccc(/C=C/C(=O)c2ccc(C)cc2)c(CN2CCOCC2)c1O	2.76		6.97					
O=C(/C=C/c1ccncc1)c1ccc(CN2CCOCC2)c(O)c1	1.6	0.055	2.28	110				
COc1ccc(/C=C/C(=O)c2cccs2)c(CN2CCCCC2)c1O	8.32							
O=S(=O)(F)Cc1ccccc1 [PHENYLMETHYLSULFONYLFLUORIDE]			95					
O=C(/C=C/c1ccccc1)c1cccc(O)c1CN1CCOCC1	2.81	2.3	5.19	9.95				
O=C(/C=C/c1cccnc1)c1ccc(O)c(CN2CCOCC2)c1	23.5	0.82		53.2			20.4	
COc1ccccc1OC(=O)CNC(=O)Cc1ccc(C(=O)c2ccc(C)cc2)n1C [AMTOLMETIN GUACIL]		51.3						
CC(C)Oc1ccc(C(=O)/C=C/c2cccs2)c(O)c1CN1CCOCC1	3.39	2.21		34				
O=C(/C=C/c1ccccn1)c1ccc(CN2CCOCC2)c(O)c1	2.63	0.72	2.47	78				
CCOc1cc(O)c(C(=O)/C=C/c2cccnc2)cc1CN1CCOCC1	2.42	15.4	3.48	4.46				
O=C(/C=C/c1ccco1)c1cccc(O)c1CN1CCOCC1	18.2	2.5		17.2			39.7	
CCOc1cc(O)c(C(=O)/C=C/c2ccccn2)cc1CN1CCOCC1	0.89	15.1	1.24	0.18				
COc1cc(O)c(C(=O)/C=C/c2cccnc2)cc1CN1CCOCC1	2.65	11.8	4.52	2810				
O=C(/C=C/c1ccccc1)c1ccc(O)c(CN2CCOCC2)c1	16.6	15.6		35			9.32	
COc1ccc(/C=C/C(=O)c2cccnc2)c(CN2CCCCC2)c1O	13		20.1					
O=C(/C=C/c1ccncc1)c1ccc(O)c(CN2CCOCC2)c1	8.85	4.14	13.7	111				

Continued, in another order:

IC50 (Neutrophil [1]) [µM]	IC50 (RAW264.7 [2]) [µM]	IC50 (Neutrophil [4]) [µM]	Compound	IC50 (RAW264.7 [3]) [µM]	T1/2 (Neutrophil [5]) [s]	Activity (Neutrophil [6]) [nM]	inhibition at 30 µM (Neutrophil [7]) [%]	inhibition at 30 µM (Neutrophil [8]) [%]
14.8	2.52	18.9	O=C(/C=C/c1ccccn1)c1cc(CN2CCOCC2)c(O)c(CN2CCOCC2)c1	190				
25.6	1.28		Cc1ccc(/C=C/C(=O)c2ccc(O)c(CN3CCOCC3)c2)o1	0.006				
19.9	8.13		CCOc1cc(O)c(C(=O)/C=C/c2sccc2C)cc1CN1CCOCC1	2060				
25.4	0.47		O=C(/C=C/c1cccs1)c1ccc(O)c(CN2CCOCC2)c1	6830			19.3	
	0.93		CC(C)=CCOc1ccc(C(=O)/C=C/c2sccc2C)c(O)c1CN1CCOCC1	11				21.5
9.6	3.39	18.6	Cc1ccsc1/C=C/C(=O)c1cccc(O)c1CN1CCOCC1	182				
16.4	1.39	18.2	Cc1ccsc1/C=C/C(=O)c1ccc(O)c(CN2CCOCC2)c1					
1.66	0.018	1.44	O=C(/C=C/c1ccccn1)c1ccc(CN2CCOCC2)c(O)c1CN1CCOCC1	24.3				
	0.16		O=C(/C=C/c1ccco1)c1ccc(O)c(CN2CCOCC2)c1	10	28.1	276.51		27.4
19.9	10.5		CCOc1cc(O)c(C(=O)/C=C/c2ccc(C)o2)cc1CN1CCOCC1	91.3				
10.2	3.61		COc1cc(O)c(C(=O)/C=C/c2cccs2)cc1CN1CCOCC1	148				
19.4	0.23		CC(C)Oc1cc(O)c(C(=O)/C=C/c2cccs2)cc1CN1CCOCC1	47.7				
	0.44		Cc1ccsc1/C=C/C(=O)c1cc(CN2CCOCC2)c(O)c(CN2CCOCC2)c1	56.9			15.4	33.8
